For series [1], the species on record is Homo sapiens. As to the kind of experiment: Antiproliferative activity against human SNU538 cells after 72 hrs by SRB assay. The format is functional, cell-based. In general terms: Sulforhodamine B stains cellular protein and so reports cell mass.
Series [2] has as its system HCT-116. In words: Antiproliferative activity against human HCT116 cells after 72 hrs by SRB assay. Type of series: functional, cell-based.
Series [3] has as its system MDA-MB-231. In words: Antiproliferative activity against human MDA-MB-231 cells after 72 hrs by SRB assay. The format is functional, cell-based.
The subject of series [4] is A549. As to the kind of experiment: Antiproliferative activity against human A549 cells after 72 hrs by SRB assay. Type of series: functional, cell-based.
Series [5] relates to SK-HEP1. In words: Antiproliferative activity against human SKHEP1 cells after 72 hrs by SRB assay. The format is functional, cell-based.
The subject of series [6] is MCF-10A. As to the kind of experiment: Antiproliferative activity against human MCF10A cells after 72 hrs by SRB assay. Type of series: cell-based.
Series [7] has as its system Staphylococcus aureus. As to the kind of experiment: Antibacterial activity against Staphylococcus aureus. The format is functional.
The subject of series [8] is Enterococcus faecalis. In words: Antibacterial activity against Enterococcus faecalis. Type of series: functional.
Series [9] relates to Enterococcus faecium. As to the kind of experiment: Antibacterial activity against Enterococcus faecium. The format is functional.
Series [10] concerns Klebsiella pneumoniae. In words: Antibacterial activity against Klebsiella pneumoniae. Type of series: functional.
Series [11] deals with Salmonella enterica. In words: Antibacterial activity against Salmonella enterica. The format is functional.
Series [12] has as its system Escherichia coli. In words: Antibacterial activity against Escherichia coli. The format is functional.
In series [13] the test system is Candida albicans. As to the kind of experiment: Antifungal activity against Candida albicans. The format is functional.
Series [14] deals with Aspergillus fumigatus. As to the kind of experiment: Antifungal activity against Aspergillus fumigatus. The format is functional.
In series [15] the test system is Trichophyton rubrum. As to the kind of experiment: Antifungal activity against Trichophyton rubrum. The format is functional.
In series [16] the test system is Trichophyton mentagrophytes. As to the kind of experiment: Antifungal activity against Trichophyton mentagrophytes. Type of series: functional.
In series [17] the test system is MDA-MB-231. In words: Antimigratory activity against human MDA-MB-231 cells at 20 uM after 48 hrs by wound healing assay relative to control. The format is functional. Put shortly:
(§1)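 Wound healing (scratch) assay on MDA-MB-231 human breast cancer cells, compound at 20 and 40 μM, sunitinib as positive control. Migration was expressed relative to untreated control as mean ± SD (n = 3), with significance versus control.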

Series [18] concerns MDA-MB-231. In words: Antimigratory activity against human MDA-MB-231 cells at 40 uM after 48 hrs by wound healing assay relative to control. Type of series: functional. In short, it runs like this:
as §1

The subject of series [19] is MDA-MB-231. In words: Antiinvasive activity against human MDA-MB-231 cells at 20 uM after 48 hrs by crystal violet staining based microscopic method relative to control. Type of series: functional. In short, it runs like this:
(§2)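 Cell invasion assay with MDA-MB-231 human breast cancer cells exposed to 20 or 40 μM compound, sunitinib as positive control. Invasion decrease is relative to untreated control, given as mean ± SD of n = 3, with significance versus control.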

For series [20], the system named is MDA-MB-231. In words: Antiinvasive activity against human MDA-MB-231 cells at 40 uM after 48 hrs by crystal violet staining based microscopic method relative to control. The format is functional. Put shortly: as §2
For series [21], the system named is RAW264.7. In words: Cytotoxicity against LPS-induced mouse RAW264.7 cells assessed as reduction in cell viability up to 80 uM by MTT assay. The format is cell-based. In short, it runs like this:
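Viability of mouse macrophages after co-exposure to LPS and compound, measured by MTT assay. This was run alongside the LPS-induced NO suppression assay to check for cytotoxicity.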
For orientation: Tetrazolium assays rely on reduction of a dye to a coloured formazan, in cell work by metabolically active cells.

The test system of series [22] is RAW264.7. In words: Antiinflammatory activity in mouse RAW264.7 cells assessed as inhibition of LPS-induced nitric oxide production preincubated for 1 hr followed by LPS addition and measured on next day by Griess reagent based assay. Type of series: functional, cell-based. In short, it runs like this:
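Mouse macrophages treated with compound, then stimulated with LPS to induce nitric oxide production (iNOS assay). NO suppression was read against LPS-only cells and expressed as IC50. 2-Amino-5,6-dihydro-6-methyl-4H-1,3-thiazine (AMT) was the positive control.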
On the technique in general: The Griess reaction detects nitrite, a stable product of nitric oxide.

The test system of series [23] is MDA-MB-231. In words: Antimigratory activity against human MDA-MB-231 cells after 48 hrs by wound healing assay. The format is functional, cell-based. Put shortly: as §1

In brackets after ≈: the same amount, converted by molar mass. Activity calls are given as the source filed them. No cut-off for these calls is given here.

With `CCCCCC[C@H]1CN(O)[C@H]2C=C/C(=C\C=C\C(=O)O)[C@]23O[C@H]13`, the outcome in series [1], in series [2], in [3], in series [4], in series [5] and in [17] was inactive. The outcome in series [18], in series [19] and in [20] was inactive. The Activity entry in series [6] and in series [21] was “Non-Toxic” in each case. Also, the minimum inhibitory concentration (MIC) in series [7], in series [8], in series [9], in [10], in [11] and in [12] was 64 µM (≈ 20.4 µg/mL) each time. The MIC in series [13], in [14], in series [15] and in series [16] was > 128 µM in each case. Besides, in series [22], the IC50 (as a rule, the concentration that inhibits the measured activity by half) was found to be 83 µM.

For the molecule `CCCCCC[C@H]1CN[C@H]2C=C/C(=C\C=C\C(=O)O)[C@]23O[C@H]13`, the result in series [1], in series [2], in series [3], in series [4] and in [5] was inactive. In addition, the Activity entry in series [6] is “Non-Toxic”; in series [23], “Dose-dependent effect”; in [17], 50%; in series [18] it was 73%; in [19], 20%; in series [20], 36%. Besides, the Activity entry in series [21] is on record as “Non-Toxic”. In addition, the MIC in series [7], in series [8], in series [9], in [10], in [11] and in series [12] was 64 µM (≈ 19.4 µg/mL) each time. Moreover, the MIC in series [13], in series [14], in series [15] and in series [16] was > 128 µM in each case. The IC50 in series [22] turned out to be 16.9 µM.

The record behind these values is ChEMBL document CHEMBL4400583, “Camporidines A and B: Antimetastatic and Anti-inflammatory Polyketide Alkaloids from a Gut Bacterium of Camponotus kiusiuensis” (J Nat Prod, 2019).
